Compound activity deposited in PubChem by Sanford-Burnham Center for Chemical Genomics.
In the library only some 1.1% were active in any assay of this set; here they are far more common.
Diaph inh CS: diaphorase inhibitors and chemical oxidizers, primary screen, counter-screen for diaphorase-coupled primary assays, biochemical, uHTS, resorufin fluorescence | AID 1217, 2008 | hit rate 0.69% among 190,000 | diaphorase resazurin-to-resorufin fluorescence, NADH, 16 min; bacterial (C. kluyveri) enzyme, not human | inhibition, % at 20 µM;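 active = primary screen inhibition at 20 µM above a set limit, cut at about 50% in these data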;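 note: plate controls were DMSO with full reaction for no effect and wells lacking NADH for full effect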
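material = Clostridium kluyveri diaphorase enzyme | amount = 0.14 U/mL diaphorase, enzyme working solution | schedule = incubation 16 min, room temperature | detection = fluorescence of resorufin formed from resazurin, Ex 544/Em 590 nm | benchmarks = positive control minus NADH, DMSO neutral control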
PMI activator: activators of human PMI, primary screen, biochemical, fluorescence intensity, near-Km mannose 6-phosphate; purified human PMI, coupled resazurin fluorescence, 20 min; active compounds read high; 1 = vehicle control, 0 substrate-free wells; Mannose-6-phosphate isomerase (Homo sapiens), P34949; activation factor at 20 µM; hit rate 0.005% among 190,000;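 active = activation factor of 2 or more at 20 µM, relative to plate controls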
Target sequence (P34949 whole entry, looked up): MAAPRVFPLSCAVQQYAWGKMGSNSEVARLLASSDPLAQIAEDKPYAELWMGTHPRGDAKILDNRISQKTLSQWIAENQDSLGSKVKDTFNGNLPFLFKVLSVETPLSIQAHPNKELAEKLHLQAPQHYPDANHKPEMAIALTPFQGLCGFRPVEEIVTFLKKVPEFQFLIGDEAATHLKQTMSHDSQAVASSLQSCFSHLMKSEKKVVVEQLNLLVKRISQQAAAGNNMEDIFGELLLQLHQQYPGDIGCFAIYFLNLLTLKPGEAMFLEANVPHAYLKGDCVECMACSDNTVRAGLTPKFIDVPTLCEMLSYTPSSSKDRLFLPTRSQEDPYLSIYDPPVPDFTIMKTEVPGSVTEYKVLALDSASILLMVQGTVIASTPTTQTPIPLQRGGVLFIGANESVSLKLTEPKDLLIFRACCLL
G6PDH counter: L. mesenteroides G6PDH inhibitors, counter-screen for G6PDH-coupled screening assays, biochemical, Leuconostoc mesenteroides enzyme; Purified L. mesenteroides G6PDH, diaphorase/resazurin coupled fluorescence, 45 min; hit rate 0.12% among 200,000; inhibition, % at 5 µM; in the data active = inhibition above about 50%
Diaphorase act: compounds boosting diaphorase resazurin reduction – biochemical, uHTS, resorufin fluorescence, counter-screen for diaphorase-coupled primary assays, primary screen; Diaphorase/resazurin coupled assay, 16 min; active compounds read high; 1 = vehicle wells, 0 = NADH-free wells; activation factor at 20 µM; hit rate 0.005% among 190,000; AID 1229, 2008;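 active = diaphorase activity raised at least twofold by the compound at 20 µM; inactive = activation factor below 2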
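Material: bacterial diaphorase enzyme (C. kluyveri); amount: enzyme 0.07 U/mL final; reagent: NADH substrate 0.114 mM plus resazurin dye 0.1 mM, final; doses: single compound dose of 20 µM, 1% DMSO final; timing: 16 min enzyme reaction, ambient temperature; measured by: fluorescence of resorufin, 544 nm excitation, 590 nm emission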
PMI act hi M6P: human PMI activators, high substrate, primary screen, biochemical, fluorescence intensity, near-saturating mannose 6-phosphate; coupled PMI enzyme assay, resazurin fluorescence, 20 min; active compounds read high; 1 = untreated enzyme, 0 = substrate-free blank; Mannose-6-phosphate isomerase (Homo sapiens), P34949; activation factor at 20 µM; hit rate 0.34% among 190,000;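 active = activation factor of 2 or more at 20 µM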
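Material: human phosphomannose isomerase with PGI, G6PDH, diaphorase coupling enzymes; amount: PMI at 15 ng/mL final; also added: Mannose-6-phosphate 1.0 mM (near-saturating) plus 0.22 mM NADP+; incubation: enzyme reaction with compound 20 min at room temperature; signal: resorufin fluorescence (Ex 544/Em 590 nm) from resazurin via diaphorase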
* = called active by the depositor.

SMILES | Diaph inh CS | PMI activator | G6PDH counter | Diaphorase act | PMI act hi M6P
Cc1ccc(NC(=S)Nc2cccc3cnccc23)c(C)c1 | 59* | 0.6 | 16 | 0.4 | 0.7
CC1CCN(CCCn2c(=S)[nH]c3c(sc4ccc([N+](=O)[O-])cc43)c2=O)CC1 | 35 | 1.1 | 0 | 0.7 | 1.1
N#Cc1cc2c([nH]c1=S)CCCCCC2 | 14 | 1.3 | 4 | 0.9 | 2.1*
COc1ccc(C=Nc2ccc3[nH]ncc3c2)c(O)c1 | 66* | 0.5 | 40 | 0.3 | 0.4
CC(=O)N1CCN(c2ccc(NC(=S)NC(=O)COc3ccc(C(C)(C)C)cc3)cc2)CC1 | 15 | 0.7 | 14 | 0.9 | 0.9
Cc1onc(-c2ccccc2Cl)c1C(=O)OCC(=O)c1c(N)n(C)c(=O)n(C)c1=O | 26 | 0.9 | 2 | 0.7 | 0.9
O=C(/C=C/c1ccccc1)NNC(=O)c1cccc(Cl)c1 | 11 | 0.9 | 2 | 0.9 | 0.8
Oc1cc2c(cc1O)C1c3ccc(O)c(O)c3OCC1(O)C2 (stereo not drawn) | 78* | 0.4 | 32 | 0.2 | 0.6
COc1cc([N+](=O)[O-])ccc1NC(=O)Cn1ccsc1=N | 4 | 1 | 4 | 1 | 1
CCOC(=O)C1CCN(C(=O)Nc2ccc3nc(-c4ccco4)c(-c4ccco4)nc3c2)CC1 | 52* | 1.1 | 1 | 0.5 | 1.3
COc1cc(CN2CCC(C(=O)N3CCN(c4ccccc4F)CC3)CC2)cc(OC)c1O | 32 | 0.8 | 54* | 0.7 | 0.5
Cc1ccc(-c2nn(CCC(=O)O)cc2CCC(=O)O)cc1 | 11 | 1 | -4 | 0.9 | 1.1
O=c1c2oc3ccccc3c2[nH]c(=S)n1-c1ccc(F)cc1 | 59* | 1.4 | -1 | 0.4 | 1
CCc1cccc(NC(=O)C(NC(=O)C2CCCCC2)C(C)C)c1 (stereo not drawn) | 3 | 1.1 | 2 | 1 | 1
CCNC(=S)N/N=C/c1ccc(OCC(=O)Nc2ccc(C)cc2)cc1 | 10 | 0.9 | 16 | 0.9 | 0.9
COc1cc(-c2cc(=O)c3c(O)c(OC)c(OC)c(O)c3o2)ccc1O | 66* | 0.6 | 20 | 0.3 | 0.6
O=C(/C=C/c1ccccc1)NC(=S)NNC(=O)c1ccco1 | 52* | 1.1 | 2 | 0.5 | 1.1
CCCc1nc2c(=O)n(C)c(=O)nc-2n(C)n1 | 46 | 0.6 | 56* | 0.5 | 0.4
NNC(=S)Nc1ccc(Cl)cc1 | -2 | 0.9 | -4 | 1 | 1
CCSc1oc(-c2ccco2)nc1S(=O)(=O)c1ccc(F)cc1 | 22 | 1.2 | -23 | 0.8 | 1.6
Cc1c(NC(=O)c2ccc3c(c2)OCO3)c(=O)n(-c2ccccc2)n1C | 9 | 0.9 | -2 | 0.9 | 0.9
COc1ccc(/C=C/C(=O)NC(=S)NNC(=O)c2cccnc2)cc1 | 75* | 1 | -32 | 0.2 | 1.2
COc1ccc(OC)c2[nH]c(=O)c(CCNC(=O)c3ccc(S(=O)(=O)N4CCCC4)cc3)cc12 | 51* | 0.8 | 5 | 0.5 | 0.8
CC(Sc1nc(-c2ccc(F)cc2)cs1)C(=O)Nc1ccc(Cl)cn1 (stereo not drawn) | 16 | 0.8 | 10 | 0.8 | 0.9
COc1cc(C2C3=C(CCCC3=O)Nc3[nH]n(-c4ccccc4)c(=O)c32)ccc1OC(C)=O (stereo not drawn) | 1 | 1.6 | 7 | 1 | 2*
SMILES | Diaph inh CS | PMI activator | G6PDH counter | Diaphorase act | PMI act hi M6P
CN1CCN(C(=O)c2ccc3c(=O)n(-c4ccc(F)cc4)c(=S)[nH]c3c2)CC1 | 37 | 1 | 0 | 0.6 | 0.9
Cc1c(NC(=S)N/N=C/C=C/c2ccc([N+](=O)[O-])cc2)c(=O)n(-c2ccccc2)n1C | 21 | 1.5 | 3 | 0.8 | 2.1*
CCN(CC)S(=O)(=O)c1cccc(C(=O)N/N=C/c2ccc(O)c(O)c2O)c1 | 80* | 0.2 | 10 | 0.2 | 0.4
O=C(O)/C(=C\c1ccccc1Cl)c1ccc(S(=O)(=O)N2CCCCC2)s1 | 16 | 1 | 13 | 0.8 | 1.2
COc1ccc2cc(C(N)=O)/c(=N/NC(=O)c3ccco3)oc2c1 | 76* | 0.9 | -17 | 0.2 | 1
CC(C)COc1cccc(C(=O)NC(=S)NCc2cccnc2)c1 | 51* | 0.8 | -11 | 0.5 | 0.8
O=C(Nc1ccc(Cl)cc1)[C@@H]1[C@@H]2C(=O)N(c3ccc(Cl)cc3)C(=O)[C@@H]2[C@H]2C=CC=NN21 | 14 | 1.6 | 2 | 0.9 | 1.9
Cn1c(CNc2ccccc2O)nc2ccccc21 | 40 | 0.7 | 61* | 0.6 | 0.4
CCc1ccc2c(CN3CCc4cc(OC)c(OC)cc4C3)cc(=O)oc2c1 | 10 | 1.5 | 10 | 0.9 | 2.2*
CCOC(=O)C1(C)/C(=N/Nc2ccccc2)C(=O)C(=O)N1c1ccccc1 (stereo not drawn) | 20 | 1.7 | 12 | 0.8 | 2.1*
COc1cc2c(cc1NC(=O)CN1CCN(S(=O)(=O)c3ccccc3F)CC1)oc1ccccc12 | 4 | 1 | 11 | 1 | 1.1
COc1cc(/C=C(\C#N)c2nn(CCO)c(N)c2C#N)cc(OC)c1OC | 10 | 1.6 | 2 | 0.9 | 2.2*
Clc1ccc(-c2cn3cccnc3n2)cc1Cl | 8 | 1.5 | -13 | 0.9 | 2*
Brc1ccc(/C=N/Nc2ccccc2)cc1 | 16 | 1.4 | 11 | 0.8 | 2.4*
O=S(=O)(Nc1ccc2c(c1)nc1n2CCN(Cc2ccccc2)C1)c1ccccc1 | 9 | 1.5 | 6 | 0.9 | 1.9
O=C(COc1ccc(Cl)cc1Cl)NC(=S)Nc1ccccc1C(=O)O | 53* | 0.9 | 8 | 0.5 | 0.9
COc1cc(O)c(NC(C)=O)c2nonc12 | 63* | 0.4 | 22 | 0.4 | 0.4
Cc1cc(C=O)c(C)n1-c1ccc(N2CCOCC2)cc1 | 7 | 1 | 14 | 0.9 | 0.9
O=c1[nH]c2sc3c(c2c(=O)n1Cc1ccccc1)CCC3 | 22 | 0.9 | 6 | 0.8 | 0.9
Cc1ccc(NCc2ccc(O)c3ncccc23)cc1C | 78* | 0.4 | 43 | 0.2 | 0.2
O=C(O)Cc1ccc(C(=O)c2ccccc2F)s1 | -2 | 1.3 | 13 | 1 | 1.4
CC(=O)c1ccc2noc(-c3ccc(C)cc3)c2c1 | 3 | 1.9 | 2 | 1 | 2*
COc1cc(CN2CCN(C(=O)CC(C)C)CC2)cc(OC)c1OC | -3 | 0.9 | 9 | 1 | 1
N#CC(C#N)=C1CCc2ccccc2N1 | -5 | 1 | 9 | 1 | 1.1
